Measured values taken from ChEMBL document CHEMBL1140127, “Enantiomeric propanolamines as selective N-methyl-D-aspartate 2B receptor antagonists” (J Med Chem, 2008).
The source made the active and inactive calls. No cut-off for these calls is given here.

Legend:
[1] = Inhibition of sodium channel
In short: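 Rat cortical neurons cultured from E17 embryos and recorded at 5–10 days by whole-cell patch clamp at 23 °C. Holding −60 mV with 100 ms steps, in the presence of bicuculline, CNQX and DL-APV. Tetrodotoxin-sensitive Na+ current measured at −10 mV; mean compared by paired t test.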

[2] = target: Voltage-gated inwardly rectifying potassium channel KCNH2 (Homo sapiens, UniProt Q12809); test: (§1) Displacement of [3H]astemizole from human ERG expressed in HEK293 cells
Chain of Voltage-gated inwardly rectifying potassium channel KCNH2 (Q12809 whole entry): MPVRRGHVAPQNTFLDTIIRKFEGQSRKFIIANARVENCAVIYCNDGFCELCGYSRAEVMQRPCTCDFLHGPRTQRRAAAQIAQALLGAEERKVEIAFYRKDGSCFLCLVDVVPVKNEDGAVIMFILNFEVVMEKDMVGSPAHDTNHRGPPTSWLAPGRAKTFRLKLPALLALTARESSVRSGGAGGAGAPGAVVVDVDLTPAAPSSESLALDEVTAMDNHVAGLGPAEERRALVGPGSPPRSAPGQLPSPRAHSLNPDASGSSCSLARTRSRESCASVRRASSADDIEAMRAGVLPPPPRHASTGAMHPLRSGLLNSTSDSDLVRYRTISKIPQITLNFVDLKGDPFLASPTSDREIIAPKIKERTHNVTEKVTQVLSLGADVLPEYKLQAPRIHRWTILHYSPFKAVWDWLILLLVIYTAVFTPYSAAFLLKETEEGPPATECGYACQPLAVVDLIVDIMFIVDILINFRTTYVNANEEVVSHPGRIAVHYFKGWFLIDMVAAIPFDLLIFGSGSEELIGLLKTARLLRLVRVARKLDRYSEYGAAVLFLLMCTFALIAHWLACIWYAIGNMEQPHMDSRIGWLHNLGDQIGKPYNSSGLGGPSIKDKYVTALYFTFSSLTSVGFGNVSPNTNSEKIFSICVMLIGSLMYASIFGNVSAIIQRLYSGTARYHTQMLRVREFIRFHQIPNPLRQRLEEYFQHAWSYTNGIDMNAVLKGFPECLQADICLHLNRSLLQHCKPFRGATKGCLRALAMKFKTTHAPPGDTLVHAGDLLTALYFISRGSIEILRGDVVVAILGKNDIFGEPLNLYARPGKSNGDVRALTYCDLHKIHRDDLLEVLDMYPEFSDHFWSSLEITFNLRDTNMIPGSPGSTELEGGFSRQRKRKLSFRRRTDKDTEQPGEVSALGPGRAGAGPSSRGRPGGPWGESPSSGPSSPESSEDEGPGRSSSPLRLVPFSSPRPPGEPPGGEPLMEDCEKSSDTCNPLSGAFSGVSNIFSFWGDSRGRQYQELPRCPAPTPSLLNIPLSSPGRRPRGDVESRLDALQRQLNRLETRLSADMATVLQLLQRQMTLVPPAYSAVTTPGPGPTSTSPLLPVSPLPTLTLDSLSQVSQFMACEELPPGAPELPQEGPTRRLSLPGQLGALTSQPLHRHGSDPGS

hERG (KCNH2) = hERG (KCNH2) (Homo sapiens, UniProt Q12809); test: as §1; conditions: human, HEK293 cells expressing human ERG, probe [3H]astemizole
Chain of hERG (KCNH2) (Q12809 whole entry): as above

[3] = target: Sodium-dependent dopamine transporter (Homo sapiens, UniProt Q01959); test: Binding affinity to dopamine transporter
[4] = target: Sodium-dependent noradrenaline transporter (Homo sapiens, UniProt P23975); test: Binding affinity to norepinephrine transporter
Chain of Sodium-dependent noradrenaline transporter (P23975 whole entry): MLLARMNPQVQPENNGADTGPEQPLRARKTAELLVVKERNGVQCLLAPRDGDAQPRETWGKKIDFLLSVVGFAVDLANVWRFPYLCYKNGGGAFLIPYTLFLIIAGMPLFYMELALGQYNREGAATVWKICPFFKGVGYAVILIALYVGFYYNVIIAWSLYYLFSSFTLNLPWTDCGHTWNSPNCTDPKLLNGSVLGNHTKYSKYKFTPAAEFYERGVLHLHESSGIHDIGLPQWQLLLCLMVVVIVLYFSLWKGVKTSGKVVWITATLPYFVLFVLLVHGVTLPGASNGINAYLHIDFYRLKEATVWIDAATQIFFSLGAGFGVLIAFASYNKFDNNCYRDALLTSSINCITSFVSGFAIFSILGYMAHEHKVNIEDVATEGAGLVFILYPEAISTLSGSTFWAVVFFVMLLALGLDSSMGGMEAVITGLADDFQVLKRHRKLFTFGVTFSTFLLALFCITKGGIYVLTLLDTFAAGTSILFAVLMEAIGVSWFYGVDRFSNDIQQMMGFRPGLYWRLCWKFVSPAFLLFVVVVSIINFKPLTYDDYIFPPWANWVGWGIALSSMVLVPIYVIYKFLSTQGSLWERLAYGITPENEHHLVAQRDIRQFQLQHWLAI

Cortical neurone = test: Neuroprotective effect against NMDA-induced toxicity in Sprague-Dawley rat cultured cortical neurons assessed as LDH release pretreated 15 mins before NMDA treatment assessed after 16 to 24 hrs by spectrophotometry; format: functional
In short: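 Rat cortical cultures (E16–E19) used at 9–12 days. Cells pretreated 15 min in ACSF at pH 7.6, then exposed 10 min at room temperature to 100 μM NMDA plus 10 μM glycine with compound present. Washed with D-APV/CNQX. LDH release measured 16–24 h later as a fraction of total. Scaled between the D-APV minimum and the NMDA maximum; cultures with <10% death discarded.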

Rattus norvegicus [5] = test: Anticonvulsant activity in Sprague-Dawley rat assessed as inhibition of electroshock-induced tonic hind limb extension at 30 mg/kg, ip administered 30 mins before electroshock; format: functional, organism-based; design: dose 30 mg/kg; conditions: Hindlimb
In short: (§2)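 Male Sprague–Dawley rats, 100–125 g, with 1% lidocaine dropped into each conjunctiva before maximal electroshock. Compound given ip in DMSO 30 min before the stimulus. Tested on three consecutive days: untreated on days 1 and 3, compound on day 2. Duration of tonic hind limb extension scored visually. Vehicle served as negative control and carbamazepine 60 mg/kg as positive control. ANOVA with Bonferroni post hoc test.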

Rattus norvegicus [6] = test: Anticonvulsant activity in Sprague-Dawley rat assessed as inhibition of electroshock-induced tonic hind limb extension at 100 mg/kg, ip administered 30 mins before electroshock; format: functional, organism-based; design: dose 100 mg/kg; conditions: Hindlimb; in short: as §2
Brain = test: Drug level in rat brain at 30 mg/kg, ip by LC-MS/MS analysis; format: ADME, organism-based; design: dose 30 mg/kg, route intraperitoneal
In short: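 Rats, n = 3 per dose, given 30 mg/kg ip in 2% dimethyl acetamide/98% 5% 2-hydroxypropyl cyclodextrin after overnight fasting. Brain weighed and homogenized on ice in 50 mM phosphate buffer. Homogenate extracted with 5 volumes of cold acetonitrile, then centrifuged. Parent compound quantified by LC-MS/MS in MRM mode against a standard curve.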

[7] = Protein binding in mouse plasma; format: ADME, cell-free; conditions: read-out: PPB (converted)
[8] = Protein binding in human plasma; format: ADME, cell-free; conditions: read-out: PPB (converted)
[9] = target: Glutamate NMDA receptor; Grin1/Grin2a (Rattus norvegicus) (UniProt P35439+Q00959); test: Inhibition of rat recombinant NR1/NR2A receptor expressed in Xenopus oocytes assessed as inhibition of glutamate and glycine-induced evoked current at 3uM by two electrode voltage clamp method; format: cell-based; conditions: Oocyte
[10] = target: Ionotropic glutamate receptor NMDA 1/2D (Rattus norvegicus) (UniProt P35439+Q62645); test: Inhibition of rat recombinant NR1/NR2D receptor expressed in Xenopus oocytes assessed as inhibition of glutamate and glycine-induced evoked current at 3uM by two electrode voltage clamp method; format: cell-based; conditions: Oocyte
[11] = target: Glutamate receptor 3 (Rattus norvegicus) (UniProt P19492); test: Inhibition of rat recombinant GluR3 expressed in Xenopus oocytes assessed as inhibition of kainate-induced evoked current at 3 uM by two electrode voltage clamp method; format: cell-based; conditions: Oocyte
Chain of Glutamate receptor 3 (Rattus norvegicus) (P19492 whole entry): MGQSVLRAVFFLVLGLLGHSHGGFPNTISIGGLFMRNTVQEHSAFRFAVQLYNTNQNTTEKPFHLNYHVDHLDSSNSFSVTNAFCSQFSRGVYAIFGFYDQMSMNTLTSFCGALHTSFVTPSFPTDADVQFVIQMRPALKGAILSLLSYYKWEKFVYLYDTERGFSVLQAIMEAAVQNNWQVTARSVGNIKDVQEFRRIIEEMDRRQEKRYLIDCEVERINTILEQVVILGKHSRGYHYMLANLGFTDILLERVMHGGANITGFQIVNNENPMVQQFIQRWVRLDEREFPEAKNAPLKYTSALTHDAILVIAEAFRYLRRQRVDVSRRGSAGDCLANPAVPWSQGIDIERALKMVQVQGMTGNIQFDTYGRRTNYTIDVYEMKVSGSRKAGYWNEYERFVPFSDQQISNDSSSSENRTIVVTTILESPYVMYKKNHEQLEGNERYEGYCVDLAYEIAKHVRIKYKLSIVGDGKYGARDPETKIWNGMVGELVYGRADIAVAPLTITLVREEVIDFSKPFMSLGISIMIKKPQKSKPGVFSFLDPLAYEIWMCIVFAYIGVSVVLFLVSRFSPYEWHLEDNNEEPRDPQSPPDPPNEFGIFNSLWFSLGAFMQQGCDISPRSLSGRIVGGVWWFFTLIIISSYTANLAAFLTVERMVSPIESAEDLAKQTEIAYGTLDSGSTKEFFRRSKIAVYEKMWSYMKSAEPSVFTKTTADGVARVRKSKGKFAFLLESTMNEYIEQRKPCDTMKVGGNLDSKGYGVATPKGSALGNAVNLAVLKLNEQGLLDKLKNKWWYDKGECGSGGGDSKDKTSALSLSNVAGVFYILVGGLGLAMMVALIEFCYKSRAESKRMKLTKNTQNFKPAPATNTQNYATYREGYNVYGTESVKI
In short: (§3)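 Xenopus oocytes injected with 5–10 ng rat receptor cRNA and kept in Barth's solution at 18 °C. Two-electrode voltage clamp at −40 mV and 23 °C, 2–7 days after injection, in 90 NaCl/1 KCl/10 HEPES/0.5 BaCl2 mM at pH 7.3 or 7.6. Agonists: 50 μM kainate for GluR3, GluR4 and GluR2/3; 3 nM domoate for GluR6; 100 μM AMPA for GluR6/KA1. Current expressed as % of control; paired t test.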

[12] = target: Glutamate receptor 4 (Rattus norvegicus) (UniProt P19493); test: Inhibition of rat recombinant GluR4 expressed in Xenopus oocytes assessed as inhibition of kainate-induced evoked current at 3 uM by two electrode voltage clamp method; format: cell-based; conditions: Oocyte; in short: as §3
Chain of Glutamate receptor 4 (Rattus norvegicus) (P19493 whole entry): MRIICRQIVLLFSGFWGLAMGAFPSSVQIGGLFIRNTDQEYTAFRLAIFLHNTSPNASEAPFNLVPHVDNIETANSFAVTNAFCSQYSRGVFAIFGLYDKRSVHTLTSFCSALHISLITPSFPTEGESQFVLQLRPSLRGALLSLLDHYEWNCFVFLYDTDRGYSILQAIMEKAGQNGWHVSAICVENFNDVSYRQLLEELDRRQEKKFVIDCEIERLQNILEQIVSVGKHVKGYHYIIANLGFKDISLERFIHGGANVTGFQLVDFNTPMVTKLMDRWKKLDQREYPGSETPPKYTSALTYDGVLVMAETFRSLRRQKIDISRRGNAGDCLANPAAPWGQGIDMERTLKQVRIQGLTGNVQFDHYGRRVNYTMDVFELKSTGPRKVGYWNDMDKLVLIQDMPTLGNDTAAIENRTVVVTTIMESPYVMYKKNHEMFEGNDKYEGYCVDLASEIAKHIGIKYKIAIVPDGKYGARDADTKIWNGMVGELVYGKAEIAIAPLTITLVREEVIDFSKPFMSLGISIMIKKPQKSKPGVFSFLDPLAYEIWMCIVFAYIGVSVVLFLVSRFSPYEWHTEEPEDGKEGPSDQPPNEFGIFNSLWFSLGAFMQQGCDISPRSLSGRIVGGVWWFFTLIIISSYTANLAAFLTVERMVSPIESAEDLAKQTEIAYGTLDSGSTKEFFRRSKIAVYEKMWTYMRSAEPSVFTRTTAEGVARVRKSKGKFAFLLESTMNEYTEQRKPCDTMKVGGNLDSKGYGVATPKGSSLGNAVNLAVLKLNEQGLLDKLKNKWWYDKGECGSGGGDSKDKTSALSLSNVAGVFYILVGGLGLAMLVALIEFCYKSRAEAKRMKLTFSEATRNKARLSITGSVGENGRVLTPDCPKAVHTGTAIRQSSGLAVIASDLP

[13] = target: Glutamate receptor 2 (Rattus norvegicus) (UniProt P19491); test: Inhibition of rat recombinant GluR2/GluR3 expressed in Xenopus oocytes assessed as inhibition of kainate-induced evoked current at 3 uM by two electrode voltage clamp method; format: cell-based; conditions: Oocyte; in short: as §3
Mus musculus [14] = organism: Mus musculus; test: Inhibition of mouse NR2B(deltaATD) mutant receptor
Neuron [15] = test: Inhibition of tetrodotoxin-sensitive voltage-gated sodium current in E17 Sprague-Dawley rat neurons at 3 uM at holding potential of […] by whole cell patch clamp method; format: functional
Neuron [16] = test: Inhibition of voltage-gated potassium current in E17 Sprague-Dawley rat neurons at 3 uM by whole cell patch clamp method; format: functional
[17] = Inhibition of N-type calcium channel
Mus musculus [18] = organism: Mus musculus; conditions: 3 uM

CS(=O)(=O)Nc1ccc(OC[C@@H](O)CNCCc2ccc(Cl)c(Cl)c2)cc1
IC50 [1]: > 5 µM | IC50 [2]: 730 nM | IC20 (hERG (KCNH2)): > 174 nM | IC50 [3]: 500 nM | IC50 [4]: 500 nM | Activity (Cortical neurone): Dose-dependent effect | Activity (Rattus norvegicus [5]): inactive | Activity (Rattus norvegicus [6]): Active | concentration (Brain): 170 nM | fraction unbound [7]: 0.12 | fraction unbound [8]: 0.02 | Activity [9]: inactive | Activity [10]: inactive | Activity [11]: inactive | Activity [12]: inactive | Activity [13]: inactive | Activity (Mus musculus [14]): inactive | Activity (Neuron [15]): 1.27 nanoampere | Activity (Neuron [16]): 0.72 nanoampere | IC50 [17]: > 5 µM | inhibition (Mus musculus [18]): 102%
